Experimental data published in PMC4277744 (European journal of medicinal chemistry, 2014).
pIC50, pKd: −log10 of the molar value. Like-named read-outs stand apart in the source and are kept apart here. Each block holds one compound with its values, some of them ahead of it.

Experiments:
[1] = target: HIF-1α (785-826)/p300 CH1 domain (323-423) (Homo sapiens, UniProt Q09472); assay: ELISA competition assay for disrupting HIF-1α/p300 binding; settings: read-out: IC50, HIF-1α/p300 interaction, 1% DMSO
Method in brief: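 Assay wells held 1% DMSO. Each determination ran in triplicate and is reported with ±SD.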

[2] = cited from earlier work
[3] = target: T1, catalytic domain of KDM4A (Homo sapiens, UniProt O75164); assay: Fluorescence-based; format: biochemical; settings: FluoZin-3 dye measures unbound zinc; ebselen positive control
T1 sequence (O75164 142-308 limits assumed): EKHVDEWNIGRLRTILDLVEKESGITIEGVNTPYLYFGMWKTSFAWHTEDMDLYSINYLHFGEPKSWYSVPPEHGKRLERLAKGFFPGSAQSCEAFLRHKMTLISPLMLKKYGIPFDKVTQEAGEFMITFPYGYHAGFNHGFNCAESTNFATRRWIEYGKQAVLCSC

[4] = target: CH1 domain of p300 (Homo sapiens, UniProt Q09472); assay: Fluorescence-based assay for release of Zn; format: biochemical; settings: high basal levels of Zn(II), poorer resolution
[5] = system: HeLa cell; assay: HeLa cell viability assay; settings: after 48 h
[6] = system: HeLa cell
[7] = target: p300 CH1 (Homo sapiens) (UniProt Q09472); settings: cited from earlier work
[8] = Stability of ninhydrin adduct in aqueous buffer monitored by 1H NMR; format: physicochemical; settings: after one hour, pH 8, D2O, 10 mM phosphate buffer

Chain of CH1 domain of p300 (Q09472 331-417 limits assumed): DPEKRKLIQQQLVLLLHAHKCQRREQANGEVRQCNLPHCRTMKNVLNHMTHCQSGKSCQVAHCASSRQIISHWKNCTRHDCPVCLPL
Chain of p300 CH1 (Homo sapiens) (Q09472 331-417): as the sequence (Q09472 331-417 limits assumed) above
Chain of HIF-1α (785-826)/p300 CH1 domain (323-423) (Q09472 323-423): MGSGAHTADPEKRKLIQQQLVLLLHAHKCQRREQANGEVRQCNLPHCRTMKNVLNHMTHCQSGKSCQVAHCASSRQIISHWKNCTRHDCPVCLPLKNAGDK
Chain of HIF-1α C-TAD (Q16665 783-826): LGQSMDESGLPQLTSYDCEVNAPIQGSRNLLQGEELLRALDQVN

pIC50 [1]: ~4.00
Compound: c1ccc(SSc2ccccn2)nc1 [compound 13, Dipyridyldisulfide]

Compound: O=C1c2ccccc2C(=O)c2ccccc21 [compound 7, anthraquinone]
half wave potential (E1/2) [2]: -1.26 V

Compound: O=C1C=CC(=O)c2ccccc21 [compound 8, naphthoquinone]
Zn(II) ion ejection from KDM4A [3]: caused Zn(II) ion loss
Zn(II) ion release from CH1 domain of p300 [4]: dose- and time-dependent increases in fluorescence
half wave potential (E1/2) [2]: -1.03 V
cytotoxicity in HeLa cell viability assay [5]: significant dose-dependent cytotoxicity

Compound: O=C(NN1C(=O)c2ccccc2C1=O)c1ccccc1 [compound 21, N-(1,3-Dioxoisoindolin-2-yl)benzamide]
cytotoxicity in HeLa cell viability assay [6]: not cytotoxic

Zn(II) ion ejection from KDM4A [3]: caused Zn(II) ion loss
Compound: O=C(NC1(O)C(=O)c2ccccc2C1=O)c1cccnc1 [compound 16, N-(2-Hydroxy-1,3-dioxo-2,3-dihydro-1H-inden-2-yl)nicotinamide]

Compound: HIF-1α C-TAD (from UniProt Q16665)
pKd [7]: 8.15

Zn(II) ion ejection from KDM4A [3]: caused Zn(II) ion loss
Compound: O=C1c2ccccc2C(=O)C1(O)O [compound 23, ninhydrin]
Zn(II) ion release from CH1 domain of p300 [4]: dose- and time-dependent increases in fluorescence
cytotoxicity in HeLa cell viability assay [6]: significant dose-dependent cytotoxicity

hydrolysis to picolinamide and ninhydrin 23 [8]: 80%
Compound: O=C(NC1(O)C(=O)c2ccccc2C1=O)c1ccccn1 [compound 5, N-(2-Hydroxy-1,3-dioxo-2,3-dihydro-1H-inden-2-yl)picolinamide]
